Active and inactive are the calls of the source. The calls are words filed in the database; no cut-off is given here.
What was measured:
[1] = test system: HCC 2998; assay: Growth inhibition of human HCC2998 cells at 10 uM after 48 hrs by SRB assay; format: functional
Procedure, shortened: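 Cells grown in RPMI 1640 with 5% FBS and 2 mM L-glutamine, plated at 5000–40,000 cells/well by doubling time and preincubated 24 h (37 °C, 5% CO2); a time-zero plate is TCA-fixed. Single dose added, then 48 h incubation. Fixed with cold TCA, stained with 0.4% SRB, dye solubilized in 10 mM Tris base, absorbance at 515 nm; percent growth vs time-zero and untreated control.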

[2] = test system: DNA; assay: Binding affinity to calf thymus DNA assessed as DNA intercalation at 50 uM by UV-visible spectrophotometry; format: nucleic-acid assay; conditions: Bos taurus
Procedure, shortened: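 ct-DNA titrated (4–100 µM) into phosphate-buffered solution (pH 7.0) of compound at 50 µM; absorption spectra recorded by UV–visible spectrophotometry, tracking band shift and hypochromism.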

[3] = test system: DNA; assay: Binding affinity to calf thymus DNA assessed as change in melting temperature by thermal denaturation assay; format: nucleic-acid assay; conditions: Bos taurus
[4] = test system: DNA; assay: Binding affinity to calf thymus DNA assessed as DNA intercalation at 50 uM by fluorescence spectrophotometry; format: nucleic-acid assay; conditions: Bos taurus
Procedure, shortened: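 Fluorescence titration: increasing ct-DNA added to compound in phosphate buffer (pH 7.0); decrease in emission band at 500 nm monitored; binding constant derived from titration data by Benesi–Hildebrand method.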

Row | Compound | growth inhibition (GI) [1] | Activity [2] | ΔTm [3] | Activity [4]
1 | O=c1[nH]cc(F)c(=O)[nH]1 [FLUOROURACIL] | Active | – | – | –
2 | Nc1ccc(Sc2ccc3c4c2cccc4c(=O)n2c4ccccc4nc32)cc1 | – | Active | 8.2 °C | Active
